NOD2 RIPK2 PPI = NOD2-RIPK2 binding disruptors in cells, primary screen, fluorescence, CHO cells, BLA complementation; actives 0.38% (n = 360,000); Receptor-interacting serine/threonine-protein kinase 2 (Homo sapiens), O43353; AID 624267, 2012; CCF4 ratio; inhibition, % at 4.98 µM; in the data active = inhibition above about 21%
MC4R antag cAMP = MC4R antagonists of cAMP signaling, primary screen, cell-based, TR-FRET, antagonist arm of biased-ligand search | Melanocortin receptor 4 (Homo sapiens), P32245 | MC4R-expressing cells, MTII-stimulated cAMP, LANCE TR-FRET | inhibition, % at 6.5 µM | actives 0.48% (n = 360,000) | AID 540295, 2011;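 active = inhibition above its plate's cutoff, the mean of tested wells on that plate plus 3 SD, cut at about 29% in these data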
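Material: U2OS-MC4R stable cell line | Reagent: Melanotan II challenge after compound preincubation | Doses: One concentration, 6.5 µM nominal | Incubation: 30-min compound preincubation, 1-h Melanotan II challenge, 1-h detection, room temperature | Signal: TR-FRET cAMP assay | Replicates: One well per compound, no replicates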
MC4R barr agon = MC4R agonists recruiting beta-arrestin, primary screen, cell-based, luminescence, agonist arm of biased-ligand search | Melanocortin receptor 4 (Homo sapiens), P32245 | U2OS MC4R beta-arrestin complementation; percent of melanotan II response, DMSO zero | AID 540308, 2011 | actives 0.98% (n = 360,000) | activation, % at 8.9 µM;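 active = activation above a per-plate cutoff, the mean activation of sample wells on that plate plus 3 SD, cut at about 8% in these data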
TLR4-MyD88 BLA = inhibitors of TLR4-MyD88 association in cells, primary screen, cell-based, HeLa CL3-4, BLA complementation, FRET ratio; Toll-like receptor 4 (Homo sapiens) + Myeloid differentiation primary response protein …; HeLa CL3-4 TLR4/MyD88 BLA complementation; inhibition, % at 8.4 µM; actives 0.18% (n = 200,000); AID 861, 2007; in the data active = inhibition above about 25%
Target sequence (O00206 whole entry, looked up): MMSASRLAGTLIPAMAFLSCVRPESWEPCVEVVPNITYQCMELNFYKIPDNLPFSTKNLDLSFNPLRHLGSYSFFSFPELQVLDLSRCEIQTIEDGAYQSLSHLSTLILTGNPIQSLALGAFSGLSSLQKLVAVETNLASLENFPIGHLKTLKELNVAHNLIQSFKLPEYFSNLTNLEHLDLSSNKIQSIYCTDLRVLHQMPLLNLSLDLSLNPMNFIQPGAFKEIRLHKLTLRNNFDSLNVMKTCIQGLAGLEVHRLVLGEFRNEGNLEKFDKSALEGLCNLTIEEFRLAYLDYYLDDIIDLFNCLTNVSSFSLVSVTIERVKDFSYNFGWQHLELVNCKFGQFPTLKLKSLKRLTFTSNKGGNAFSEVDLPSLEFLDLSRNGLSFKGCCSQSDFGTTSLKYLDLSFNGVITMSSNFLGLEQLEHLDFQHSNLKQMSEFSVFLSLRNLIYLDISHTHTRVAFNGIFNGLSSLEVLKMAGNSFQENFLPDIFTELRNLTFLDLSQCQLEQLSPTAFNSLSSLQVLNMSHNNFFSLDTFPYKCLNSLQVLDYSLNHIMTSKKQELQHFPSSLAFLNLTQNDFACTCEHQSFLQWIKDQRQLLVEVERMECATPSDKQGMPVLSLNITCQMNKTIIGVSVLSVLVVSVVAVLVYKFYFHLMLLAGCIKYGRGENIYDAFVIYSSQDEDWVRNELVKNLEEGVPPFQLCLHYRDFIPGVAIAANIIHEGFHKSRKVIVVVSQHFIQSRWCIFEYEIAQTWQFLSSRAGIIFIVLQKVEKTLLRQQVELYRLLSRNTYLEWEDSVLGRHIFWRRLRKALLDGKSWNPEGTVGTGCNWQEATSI
Target sequence (Q99836 whole entry, looked up): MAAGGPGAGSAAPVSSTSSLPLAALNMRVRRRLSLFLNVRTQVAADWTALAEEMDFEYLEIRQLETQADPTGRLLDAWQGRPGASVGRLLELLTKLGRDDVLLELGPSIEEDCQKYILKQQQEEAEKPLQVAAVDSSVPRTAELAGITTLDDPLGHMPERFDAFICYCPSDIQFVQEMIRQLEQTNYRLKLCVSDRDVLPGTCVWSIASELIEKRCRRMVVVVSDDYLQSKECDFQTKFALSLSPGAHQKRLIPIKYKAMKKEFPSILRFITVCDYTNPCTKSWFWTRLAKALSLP
TLR9-MyD88 block = inhibitors of TLR9-MyD88 association in cells, primary screen, cell-based, CHO, BLA complementation, fluorescence; Toll-like receptor 9 (Homo sapiens) + Myeloid differentiation primary response protein …; CCF4 FRET ratio; inhibition, % at 4.98 µM; actives 0.21% (n = 340,000);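 active = inhibition above the mean over all tested compounds plus 3 SD, cut at about 21% in these data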
MIN6 prolif = inducers of MIN6 beta-cell proliferation, primary screen, ATP luminescence, uHTS | MIN6 cells proliferation, ATPlite luminescence, 48 h; cells starved in 0.2% serum; 100% = growth in 10% serum | proliferation, % at 10 µM | actives 0.29% (n = 330,000) | AID 2380, 2010;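 active = compounds whose signal lies at least 3.5 SD above the mean of all wells on their plate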
TLR9-MyD88 cf = TLR9-MyD88 association inhibitors, retest, confirmation, cell-based, CHO, BLA complementation, fluorescence, triplicate. AID 540250, 2011. shares compounds with TLR9-MyD88 block. CCF4 FRET ratio. actives 51% (n = 680). inhibition, % at 4.98 µM;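 active = mean inhibition across three repeats above about 21% taken from the earlier screen, limit read from the data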;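 note: blue over green emission ratio reports constitutive TLR9 MyD88 association via BLA complementation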
BLA nonselective = beta-lactamase reporter inhibitors in CHO cells, artefact control for TLR9-MyD88 binding inhibitor project, cell-based, fluorescence. actives 7% (n = 680). CHO-BLA cells, CCF4 FRET ratio, BLA reporter. shares compounds with TLR9-MyD88 block. inhibition, % at 4.98 µM;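 active = mean inhibition above a 50% cutoff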;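 note: counterscreen of TLR9-MyD88 hits on CMV-driven BLA in CHO-K1 cells; higher means less blue over green ratio so more BLA blockade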
TLR9 CHO tox = CHO cell viability loss – luminescence, single concentration, cytotoxicity control for TLR9-MyD88 binding inhibitor project. shares compounds with TLR9-MyD88 block. TLR9-MyD88 CHO cells cytotoxicity. inhibition, % at 4.98 µM. actives 39% (n = 680). AID 588336, 2011; in the data active = inhibition above about 11%
A number is an active result; n = inactive; x = no result given. This is a sample that favours compounds with a hit; in the whole collection about 2.1% have one here.

SMILES	NOD2 RIPK2 PPI	MC4R antag cAMP	MC4R barr agon	TLR4-MyD88 BLA	TLR9-MyD88 block	MIN6 prolif	TLR9-MyD88 cf	BLA nonselective	TLR9 CHO tox
COc1ccc(CNC(=O)C2CCC(=O)N(C3CCCCCC3)C2)c(OC)c1 (centres undefined)	n	n	n	x	n	x	x	x	x
CCN1CCN(c2ccc(NC(=O)c3ccc(Cl)c(N4CCCC4=O)c3)cc2)CC1	n	n	n	x	n	n	x	x	x
O=C(OCn1ncc(Br)c(Br)c1=O)c1ccccc1Cl	82	n	n	n	32	n	36	n	100
COc1ccc(CC(N)c2csc(NC(=O)Nc3ccc(OC)cc3)n2)cc1 (centres undefined)	n	n	n	x	x	x	x	x	x
O=C(C1=NN(c2ccccc2)C2C(=O)N(c3ccc(Cl)cc3)C(=O)C12)c1ccccc1 (centres undefined)	n	n	n	n	30	x	25	n	n
CS(=O)(=O)c1sc2nc(-c3cccs3)cc(-c3ccccc3)c2c1N	n	n	n	n	25	n	n	n	n
O=C1C=CC(=O)N1c1ccc2c(c1)C(NC(=O)C(F)(F)F)c1ccccc1-2 (centres undefined)	n	71	n	x	30	x	36	n	98
Nc1ccc(C(=O)NNC(=O)C2COc3ccccc3O2)cc1[N+](=O)[O-] (centres undefined)	n	n	n	x	n	n	x	x	x
Cc1ccc(SCC(=O)N(C)CC(=O)Nc2cccc(F)c2)c(C)c1	n	n	n	x	n	n	x	x	x
COc1ccccc1C1C=C(c2ccc(C)cc2)Nc2nnnn21 (centres undefined)	n	n	n	n	22	n	n	n	n
CCOC(=O)c1c(C)[nH]c(C)c1C(=O)COC(=O)/C=C/c1cccc(Cl)c1	n	n	n	n	n	n	x	x	x
COc1ccc(S(=O)(=O)N2CCCCC2)cc1NC(=O)c1ccc([N+](=O)[O-])o1	n	n	n	n	22	n	n	n	22
O=C(Cn1cc(C(F)(F)F)ccc1=O)N1CCc2ccccc21	n	n	n	x	n	n	x	x	x
CCOC(=O)C1CCN(C(=O)c2ccccc2)C(CC)C1=O (centres undefined)	n	n	n	x	n	x	x	x	x
C=CCn1c(SCC(=O)Nc2cc(C)on2)nnc1-c1ccccc1F	n	n	n	x	n	n	x	x	x
Cc1cccc(NC(=O)C2(c3ccccc3)CCOCC2)c1	n	n	n	n	n	n	x	x	x
COc1cccc(CNC(=O)CCC2CCCN(C(=O)c3cccnc3SC)C2)c1 (centres undefined)	n	n	n	x	n	n	x	x	x
O=C(NCc1ccco1)c1cccc2c1C(=O)c1ccc(/C=C/c3ccccc3)cc1S2(=O)=O	n	n	n	x	30	n	47	52	12
O=c1[nH]ncc(NCCc2ccccc2)c1Cl	n	n	n	n	24	n	n	n	n
Cc1cc(NC(=O)C(C)SCC(=O)Nc2nc3c(F)cc(F)cc3s2)no1 (centres undefined)	n	n	n	x	n	n	x	x	x
O=C(NCc1cccc(C(F)(F)F)c1)c1cccc2c1C(=O)c1ccc(N3CCC(Cc4ccccc4)CC3)cc1S2(=O)=O	n	n	n	x	31	n	45	n	n
O=C(NCc1cccc(F)c1)c1cccc2c1C(=O)c1ccc(N3CCC(Cc4ccccc4)CC3)cc1S2(=O)=O	21	n	n	x	50	n	44	n	n
CCCCS(=O)(=O)/C=C\C=C/S(=O)(=O)CCCC	91	n	n	n	34	n	37	n	100
Cc1ccc(S(=O)(=O)/N=C2/NC(=O)/C(=C/c3cc([N+](=O)[O-])ccc3O)S2)cc1	n	n	n	x	27	n	n	n	n
NC(COCc1ccccc1)c1csc(Nc2ccc(S(N)(=O)=O)cc2)n1 (centres undefined)	n	n	n	x	x	x	x	x	x
SMILES	NOD2 RIPK2 PPI	MC4R antag cAMP	MC4R barr agon	TLR4-MyD88 BLA	TLR9-MyD88 block	MIN6 prolif	TLR9-MyD88 cf	BLA nonselective	TLR9 CHO tox
CCOC(=O)COc1ccc2c(C#N)c3ccccn3c2c1	n	n	n	n	26	x	n	n	n
C=CCn1nc2n(c1=O)-c1ccccc1SC2	n	n	n	x	23	n	n	n	n
Cc1ccc(Cl)c(NC(=O)COC(=O)c2ccccc2C(=O)c2ccc(Cl)c([N+](=O)[O-])c2)c1Cl	n	n	n	n	27	x	29	n	15
CCOC(=O)CNc1c(-c2ccc(F)cc2)nc2cnccn12	n	n	n	n	24	n	n	n	n
CC(C)(C)c1cc(NC(=O)c2c(F)cccc2Cl)n(-c2ccccc2)n1	n	n	n	x	23	n	n	n	n
Cc1ccc(C(=O)C(C)[n+]2cccc(C(N)=O)c2)cc1 (centres undefined)	n	n	n	n	n	n	x	x	x
O=C(Nc1ccc(C(=O)N2CCCC2)cc1)C1CCC1	n	n	n	x	n	x	x	x	x
Cc1[nH]n(-c2ccccc2)c(=O)c1C=NCC1CCCO1 (centres undefined)	n	n	n	n	26	n	n	n	n
Cc1ccc(C)c(NC(=O)Cc2nc(CNCC(C)C)cs2)c1	n	n	n	x	n	n	x	x	x
COc1ccc(OCC(O)CNC(=O)/C=C/c2cccc([N+](=O)[O-])c2)cc1 (centres undefined)	n	n	n	n	23	n	n	n	n
O=C(NCc1ccco1)c1cccc2c1C(=O)c1ccc(N3CCC(Cc4ccccc4)CC3)cc1S2(=O)=O	32	n	n	x	27	n	37	n	n
